Columns and labels:
[1] = Solubility of the compound in DMSO; format: physicochemical
[2] = Solubility of the compound in pH 7.4 Tris HCl buffer; format: physicochemical
[3] = Permeability of the compound at 10 uM after 5 hrs by PAMPA; format: ADME; conditions: read-out: permeability
Outline: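 Parallel artificial membrane permeability assay reported as effective permeability Pe (10−6 cm/s). Pe > 1.5 is taken as high permeability.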

[4] = biological target: T1, Tyrosyl-DNA phosphodiesterase 2 (Homo sapiens, UniProt O95551); experiment: Inhibition of recombinant human TDP2 using T5PNP as substrate preincubated for 10 mins followed by substrate addition and measured after 30 mins
T1 sequence (O95551 whole entry): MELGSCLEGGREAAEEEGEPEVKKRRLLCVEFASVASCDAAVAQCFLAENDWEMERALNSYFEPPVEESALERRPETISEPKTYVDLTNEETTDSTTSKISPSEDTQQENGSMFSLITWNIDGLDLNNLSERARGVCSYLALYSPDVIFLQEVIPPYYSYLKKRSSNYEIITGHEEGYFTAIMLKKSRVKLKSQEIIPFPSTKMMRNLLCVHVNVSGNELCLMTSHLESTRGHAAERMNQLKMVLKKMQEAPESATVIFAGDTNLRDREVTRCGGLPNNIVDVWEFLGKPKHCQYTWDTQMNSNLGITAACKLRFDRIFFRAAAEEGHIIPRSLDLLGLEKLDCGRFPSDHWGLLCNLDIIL

[5] = test system: HepG2; experiment: Cytotoxicity against human HepG2 cells after 72 hrs by MTT assay; format: cell-based; conditions: hepg2, 72 h
Outline: (§1)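 Compounds tested at 50 μM and 100 μM to give CC50. Two independent experiments were run, each in triplicate.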

[6] = test system: HeLa; experiment: Cytotoxicity against human HeLa cells after 72 hrs by MTT assay; format: cell-based; outline: as §1

solubility [1]	Papp at 5 h, 10 µM [3] [×10⁻⁶ cm/s]	SMILES	further results
Soluble	0.16	O=C(Nc1nc2nc(-c3ccccc3)ccn2n1)c1cccc([N+](=O)[O-])c1	solubility [2]: Soluble
Insoluble		O=C(Nc1nc2nc(-c3ccccc3)ccn2n1)c1cccc(Br)c1	
Insoluble		N#Cc1cccc(C(=O)Nc2nc3nc(-c4ccccc4)ccn3n2)c1	
Insoluble		O=C(Nc1nc2nc(-c3ccccc3)ccn2n1)c1ccccc1	
	0.095	NC1=CC(N)=C2C=CC(=O)N=C2C1=O	IC50 [4]: 1.7 µM
	0.9	O=C(Nc1nc2cc(-c3ccccc3)ccn2n1)c1cccc(Cl)c1	CC50 [5]: > 100 µM; CC50 [6]: > 100 µM
	6.3	O=C(Nc1nc2cc(-c3cccnc3)ccn2n1)c1cccc(Cl)c1	CC50 [5]: > 100 µM; CC50 [6]: > 100 µM
Insoluble		O=C(Nc1nc2nc(-c3ccccc3)ccn2n1)c1cccc(C(F)(F)F)c1	
Insoluble		O=C(Nc1nc2nc(-c3ccccc3)ccn2n1)c1ccc([N+](=O)[O-])cc1	
	0.15	O=C(Nc1nc2cc(-c3ccccc3)ccn2n1)c1cccc([N+](=O)[O-])c1	

From ChEMBL document CHEMBL4371040, “Triazolopyrimidine and triazolopyridine scaffolds as TDP2 inhibitors” (Bioorg Med Chem Lett, 2019)
